Screens deposited in PubChem BioAssay by several laboratories.
Most compounds without a hit are left out; they make up all but 2.1% or so of the library.
Hck Nef HTS = inhibitors of Nef-activated human Hck kinase, primary screen, biochemical, Z-Lyte FRET, 384-well, Hck-YEEI; Tyrosine-protein kinase HCK (Homo sapiens), P08631; inhibition, % at 20 µM; 220,000 compounds, 0.68% hits; Recombinant Hck-YEEI plus Nef, Z-Lyte FRET kinase assay; AID 463187, 2010;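 active means Hck-Nef kinase inhibition above about 50%, limit read from the data; inactive means inhibition below that limit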;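 further: 0% = DMSO with Hck plus Nef and 100% = Hck alone without Nef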
Target sequence (P08631 whole entry, looked up): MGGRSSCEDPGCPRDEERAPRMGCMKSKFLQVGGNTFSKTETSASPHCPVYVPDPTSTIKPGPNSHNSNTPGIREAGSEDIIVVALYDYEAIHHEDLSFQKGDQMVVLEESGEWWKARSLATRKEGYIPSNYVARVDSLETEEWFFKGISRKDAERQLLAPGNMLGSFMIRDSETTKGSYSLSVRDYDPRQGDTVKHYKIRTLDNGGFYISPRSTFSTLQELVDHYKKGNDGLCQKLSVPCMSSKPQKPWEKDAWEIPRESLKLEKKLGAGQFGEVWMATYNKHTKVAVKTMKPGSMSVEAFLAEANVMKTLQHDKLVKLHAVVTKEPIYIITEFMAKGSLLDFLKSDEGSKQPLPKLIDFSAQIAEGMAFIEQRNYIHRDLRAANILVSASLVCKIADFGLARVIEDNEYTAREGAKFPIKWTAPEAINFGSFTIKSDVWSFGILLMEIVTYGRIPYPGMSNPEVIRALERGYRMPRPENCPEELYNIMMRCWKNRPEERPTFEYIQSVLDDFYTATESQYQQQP
zVAD death inh = inhibitors of zVAD-triggered necroptosis, primary screen, L929 cells. viability rescue, % at 10 µM. 220,000 compounds, 0.38% hits. L929 zVAD necroptosis rescue, ATP luminescence, 24 h; with zVAD 60 µM;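 active means activation, scaled between plate controls, above about 75%, limit read from the data; inactive means activation under that limit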;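 further: 0% = zVAD with DMSO and 100% = DMSO alone without zVAD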
Runt-CBFb FRET = inhibitors of RUNX1 Runt–CBFb binding, primary screen, biochemical, FRET, Cerulean-Runt, Venus-CBFb, uHTS; Runt-related transcription factor 1 (Homo sapiens) + Core-binding factor subunit beta …; Cerulean-Runt/Venus-CBFb FRET ratio 530/480, 1 h; inhibition, % at 20 µM; 220,000 compounds, 0.46% hits; AID 1496, 2009;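 active means inhibition over about 50% at 20 µM in the single-dose screen, limit read from the data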;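 further: 0% = DMSO wells and 100% = excess unlabeled CBFb competitor control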
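test system = Cerulean-Runt domain fusion protein, energy donor | probe or stimulus = Venus-CBFb binding partner, 100 nM | incubation = two 1 h room-temperature incubations shielded from light | detection = fluorescence energy transfer, 422 nm excitation, 530/480 nm emission | measure = loss of energy transfer signal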
Runt-SMMHC FRET = inhibitors of RUNX1 Runt–CBFb-SMMHC binding, primary screen, biochemical, FRET, Cerulean-Runt, Venus-CBFb-SMMHC, uHTS. Runt-related transcription factor 1 (Homo sapiens) + Core-binding factor subunit beta …. Cerulean-Runt/Venus-CBFb-SMMHC FRET ratio 530/480, 1 h. inhibition, % at 20 µM. 220,000 compounds, 0.74% hits. AID 1434, 2008;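 active means mean inhibition across duplicate retests at 20 µM reaching about 50%, limit read from the data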;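 further: 0% = DMSO wells and 100% = wells with excess untagged CBFb-SMMHC; inhibitors lower the FRET ratio by blocking Runt binding to CBFb-SMMHC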
TNF death inh = inhibitors of TNF-alpha triggered necroptosis, primary screen, cell-based, Jurkat FADD-/-, single concentration | Jurkat FADD-/- TNF necroptosis rescue, ATP luminescence, 24 h; 0 = TNF only, 100 = no-TNF cells | activation (protection from cell death), % at 10 µM | 220,000 compounds, 0.068% hits | AID 463075, 2010;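 active means activation, meaning protection from cell death, of at least 50% relative to plate controls; inactive means activation below 50%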;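 further: necroptosis triggered by 40 ng/mL TNF-alpha added together with compound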
RanGTP-Impb inh = inhibitors of RanGTP-importin-beta interaction, primary screen, biochemical, FRET, CFP-Ran, YFP-importin-beta, homogeneous | inhibition, % (test concentration not listed) | 300,000 compounds, 1.1% hits | cell-free CFP-Ran/YFP-importin-beta FRET ratio | Ran GTPase (GTP-bound) - importin-beta complex;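 active means more than half of the replicate wells show a fall in the fluorescence ratio signal beyond about 16%, limit read from the data, passing the limit was not always enough; inconclusive means exactly half of the replicate wells pass the set limit; inactive means fewer than half of replicates pass the limit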;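 further: 0% = DMSO wells and 100% = Ran loaded with GDP instead of GTP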
Hck Nef conf = retest of Hck:Nef kinase inhibitor hits, confirmation, biochemical, Z-Lyte FRET, 384-well, p-Tyr peptide counterscreen | shares compounds with Hck Nef HTS | Recombinant Hck-YEEI:Nef, Z-Lyte FRET kinase assay | calls only at 10 µM | 1,300 compounds, 28% hits | AID 463188, 2010;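 active means average inhibition of at least 50%, with Z-scores no higher than 3 in both the phospho-tyrosine peptide and fluorescence counterscreens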
* = called active by the depositor; i = inactive; ? = inconclusive; / = no result given; + = active, no number.

SMILES	Hck Nef HTS	zVAD death inh	Runt-CBFb FRET	Runt-SMMHC FRET	TNF death inh	RanGTP-Impb inh	Hck Nef conf
CN1C(=O)NC(c2ccccc2)C2=C1CN(c1ccc3ccccc3c1)C2=O (stereo unspecified)	103.4*	-0.1	-1.2	-3.0	-6.7	-4.8	+
O=C(NNc1cc(N2CCOCC2)nc(N2CCOCC2)n1)c1ccc([N+](=O)[O-])cc1	12.8	-0.3	3.1	2.6	1.1	63.5*	/
NN1C(=O)/C(=C\c2ccco2)SC1=S	77.7*	-0.5	43.6	5.9	-4.2	-1.5	i
Cc1ccc(N(CC(=O)NCc2ccccc2)C(=O)CCC(=O)Nc2ccccn2)cc1C	/	/	/	/	/	2.0	/
CCN1CCCc2cc(CN(CCN3CCOCC3)C(=S)Nc3ccc(OC)cc3)ccc21	54.0*	2.2	-1.9	-3.6	2.5	5.1	i
O=C(O)CSc1cc(C(=O)c2ccccc2O)cn2c(=O)c3c(-c4ccccc4)csc3nc12	60.8*	1.7	-15.9	-30.7	-1.0	4.3	+
O=C(CCC(=O)N/N=C/c1ccc(Br)s1)NCc1ccccc1	-2.5	0.1	-1.2	2.6	0.6	0.2	/
CC1CN(c2nc3ccccn3c(=O)c2/C=C(\C#N)C(=O)N2CCOCC2)CC(C)O1 (stereo unspecified)	12.1	0.0	-2.3	-2.4	-0.3	1.1	/
O=C(c1ccc(OC2CCN(CCCc3ccccc3)CC2)cc1)N1CCCC1	/	/	/	/	/	1.0	/
COCc1cc(C)nc2sc(C(=O)Nc3nccs3)c(N)c12	0.8	20.8	0.6	-87.6	1.5	-12.6	/
O=C(Cn1nc(C(=O)O)c2ccccc2c1=O)Nc1nc(-c2ccccc2)cs1	52.1*	1.5	-3.8	-2.6	0.2	2.1	i
O=C(N/N=C/c1cccc([N+](=O)[O-])c1)c1ccccc1-n1cccc1	58.1*	0.7	0.2	1.3	-0.7	0.5	i
COc1ccc(-c2cnnc(N/N=C/c3ccc(-c4ccc([N+](=O)[O-])cc4)o3)n2)cc1	84.1*	1.7	34.3	9.5	-10.1	/	+
COC(=O)C1=CN(Cc2ccc(OC)cc2)C=C(C(=O)OC)C1c1cccs1	25.0	-2.9	15.8	39.1	1.1	-1.6	/
Cc1[nH]c2ccccc2c1/C=N\NC(=O)CNc1ccc2c(c1)OCO2	24.3	0.5	5.7	-0.3	2.1	0.7	/
O=c1[nH]c2ccc(N=Cc3c(O)ccc4cc(Br)ccc34)cc2[nH]1	62.7*	0.8	-9.2	26.1	0.0	?	+
CC(=O)c1c(C)[nH]c(C(=O)CSc2nnc(-c3ccccc3)n2Cc2ccc3c(c2)OCO3)c1C	63.5*	-0.9	-3.1	0.5	-1.7	2.7	i
COc1ccc(CN(C(=O)CSc2nnc(-c3ccc(F)cc3)o2)c2ccc(F)cc2)cc1	76.8*	0.0	-0.7	-1.9	-0.4	0.0	i
Cn1cnc2c(N/N=C/c3cccs3)ncnc21	68.3*	68.7	3.5	-0.6	-7.0	?	+
N#Cc1cc2c(=O)n3ccccc3nc2n(CC2CCCO2)c1=N (stereo unspecified)	42.4	0.6	/	/	-1.1	/	/
CCC(=O)Nc1ccc(NC(=O)CSc2nnc(-c3ccco3)n2CC)cc1	/	/	/	/	/	2.1	/
CC1=C(C(=O)OCC2CCCO2)C(c2ccc(C)cc2)C2=C(CCCC2=O)N1 (stereo unspecified)	63.2*	-1.0	5.4	18.4	-1.6	1.8	i
CCOC(=O)c1c(NC(=O)/C=C\C(=O)O)sc(C)c1-c1ccccc1	56.8*	-0.6	-1.8	-1.0	-0.7	2.0	+
CCCCn1c(=O)cc(N2CCOCC2)[nH]c1=O	-0.5	-0.4	-0.4	-0.5	0.4	1.0	/
CC(C)CC(=O)Nc1c2c(nn1-c1ccc(F)cc1)CS(=O)C2 (stereo unspecified)	/	/	/	/	/	0.1	/
SMILES	Hck Nef HTS	zVAD death inh	Runt-CBFb FRET	Runt-SMMHC FRET	TNF death inh	RanGTP-Impb inh	Hck Nef conf
N#CCc1ccc(NC(=O)c2cc(S(=O)(=O)N3CCOCC3)ccc2Cl)cc1	/	/	/	/	/	-5.3	/
COC(C(=O)Nc1ccc(Br)cc1F)c1ccccc1 (stereo unspecified)	-2.5	1.4	0.8	-7.5	90.6*	0.3	/
c1ccc(CCNc2ccccc2)cc1	/	/	-1.9	-1.4	/	/	/
CN(CCOC(=O)CN1C(=O)c2ccccc2C1=O)C1=NS(=O)(=O)c2ccccc21	2.7	3.1	-1.1	-0.1	0.3	0.4	/
CN(C)c1ccc(C(=S)N2CCN(Cc3ccccc3)CC2)cc1	-36.7	-0.1	49.8	32.4	3.2	2.2	/
COc1ccc(Cn2c(C3CCCCC3)nc3c(c(=O)c4ccccc4n3C)c2=O)cc1	71.1*	0.4	0.9	-1.6	-13.1	-1.9	i
Cn1c(COc2ccccc2)nnc1SCCSc1nnc(COc2ccccc2)n1C	3.2	-0.5	-1.6	1.7	-2.3	-0.6	/
O=C(Nc1cccc(-c2nc3cccnc3s2)c1)C1c2ccccc2Oc2ccccc21	102.1*	/	-0.9	-8.9	0.7	0.5	+
O=C1NN(c2ccc(Cl)cc2)C(=O)/C1=C\c1ccc(-c2cccc(C(=O)O)c2)o1	53.2*	3.8	18.3	8.0	-1.7	/	i
CCCSc1nc(N)c(C#N)c(-c2ccc(C)cc2)c1C#N	-0.6	0.2	0.5	-3.6	0.2	-0.9	/
NC(=O)c1ccsc1NC(=O)C1CC1	74.7*	26.2	0.1	-2.0	3.6	-2.9	+
O=C(NN1C(=O)/C(=C/C=C/c2ccco2)SC1=S)c1ccncc1	90.4*	0.0	36.8	-2.6	-1.3	-4.0	i
CCCCc1nn2c(N)c(/C=C3\C=Nc4ccccc43)c(=O)nc2s1	3.5	1.2	2.3	14.2	2.7	-33.2	/
O=C(NN1C(=O)/C(=C/C=C/c2ccccc2)SC1=S)c1ccncc1	27.8	3.4	8.3	-2.4	-0.2	-4.7	/
CCOc1ccc2ccccc2c1C1NC(=O)N(C)C(C)=C1C(=O)OCCOC (stereo unspecified)	/	/	/	/	/	95.8*	/
CCOCCCNC(=O)c1cn(CC)c2ccc(S(=O)(=O)N3CCC(C)CC3)cc2c1=O	/	/	/	/	/	0.4	/
